Data on three compounds can be found in ChEMBL document CHEMBL4184260, “Fluorous-tag assisted synthesis of a glycosaminoglycan mimetic tetrasaccharide as a high-affinity FGF-2 and midkine ligand” (Bioorg Med Chem, 2018).

Data set [1] can be described thus: Solubility of the compound in PBS buffer at 100 uM at pH 7.4 in presence of 1% DMSO. The format is physicochemical. The settings on record: pH 7.4, 100 µM.
Data set [2] addresses T1, Midkine (Homo sapiens, UniProt P21741).
T1 sequence (P21741 whole entry): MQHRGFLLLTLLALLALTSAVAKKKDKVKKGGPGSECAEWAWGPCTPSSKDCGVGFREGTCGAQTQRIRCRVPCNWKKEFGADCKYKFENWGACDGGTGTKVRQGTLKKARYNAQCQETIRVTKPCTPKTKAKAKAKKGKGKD
In words: Inhibition of fluorescein labelled heparin-like hexasaccharide probe binding to recombinant human midkine after 5 mins by fluorescence polarization assay. The method in brief:
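Recombinant human midkine at 63 nM final with 10 nM fluorescein-labelled heparin-like hexasaccharide probe in PBS (10 mM, pH 7.4) plus 0.5% BSA. […] Shaken 5 min in the dark; polarization read at ex 485 / em 535 nm. Triplicate wells averaged, one-site competition fit for IC50. At least three independent experiments.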
In general terms: Polarisation of emitted light reports the rotation of a fluorescent probe.

Data set [3] has as its target Fibroblast growth factor 2 (Homo sapiens, UniProt P09038). In words: Inhibition of fluorescein labelled heparin-like hexasaccharide probe binding to recombinant human FGF-2 after 5 mins by fluorescence polarization assay.

Sequence of Fibroblast growth factor 2 (P09038 143-288 limits assumed): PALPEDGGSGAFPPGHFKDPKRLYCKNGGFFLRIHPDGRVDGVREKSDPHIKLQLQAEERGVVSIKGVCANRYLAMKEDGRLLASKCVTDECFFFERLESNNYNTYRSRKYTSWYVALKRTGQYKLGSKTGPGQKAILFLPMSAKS

Take `COc1ccc(O[C@@H]2O[C@H](COC(=O)CCC(F)(F)C(F)(F)C(F)(F)C(F)(F)C(F)(F)C(F)(F)C(F)(F)C(F)(F)F)[C@@H](O[C@@H]3O[C@H](CO[SH+]([O-])(O)O)[C@@H](O[SH+]([O-])(O)O)[C@H](O[C@@H]4O[C@H](COC(=O)C(C)(C)C)[C@@H](O[C@@H]5O[C@H](CO[SH+]([O-])(O)O)[C@@H](O[SH+]([O-])(O)O)[C@H](OC(=O)CCC(C)=O)[C@H]5N5C(=O)c6ccccc6C5=O)[C@H](OCc5ccccc5)[C@H]4OC(=O)c4ccccc4)[C@H]3N3C(=O)c4ccccc4C3=O)[C@H](OCc3ccccc3)[C@H]2OC(=O)c2ccccc2)cc1`: the solubility entry in data set [1] is listed as “Soluble”.

As usually defined, the IC50 is the point on the concentration scale where inhibition reaches its midpoint. Regarding `COc1ccc(O[C@@H]2O[C@H](C(=O)OCc3ccccc3)[C@@H](O[C@@H]3O[C@H](COS(=O)(=O)O)[C@@H](OS(=O)(=O)O)[C@H](O[C@@H]4O[C@H](C(=O)OCc5ccccc5)[C@@H](O[C@@H]5O[C@H](COS(=O)(=O)O)[C@@H](OS(=O)(=O)O)[C@H](OC(=O)CCC(C)=O)[C@H]5NC(=O)C(F)(F)F)[C@H](OCc5ccccc5)[C@H]4OC(=O)c4ccccc4)[C@H]3NC(=O)C(F)(F)F)[C@H](OCc3ccccc3)[C@H]2OC(=O)c2ccccc2)cc1`, the IC50 in data set [2] was determined as 1.3 µM; in data set [3], 42 µM.

In the case of `COc1ccc(O[C@@H]2O[C@H](C(=O)O)[C@@H](O[C@@H]3O[C@H](COS(=O)(=O)O)[C@@H](OS(=O)(=O)O)[C@H](O[C@@H]4O[C@H](C(=O)O)[C@@H](O[C@@H]5O[C@H](COS(=O)(=O)O)[C@@H](OS(=O)(=O)O)[C@H](O)[C@H]5NC(C)=O)[C@H](O)[C@H]4O)[C@H]3NC(C)=O)[C@H](O)[C@H]2O)cc1`, the IC50 in data set [2] is 254 µM; in data set [3], 271 µM.
